Measurements reported in ChEMBL document CHEMBL1142364, “Investigation of the alkenyldiarylmethane non-nucleoside reverse transcriptase inhibitors as potential cAMP phosphodiesterase-4B2 inhibitors” (Bioorg Med Chem Lett, 2008).
The source made the active and inactive calls. The rule behind the calls is not given here.

Legend:
[1] = system: Human immunodeficiency virus 1; assay: Antiviral activity against HIV1 RF in CEM-SS cells assessed as inhibition of virus-induced cytopathic effect by XTT assay; format: functional, organism-based; details: Human immunodeficiency virus 1, RF
Outline: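 CEM-SS cells infected with HIV-1 RF; XTT cytoprotection read-out; EC50 is the concentration that inhibits 50% of viral cytopathic effect.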

[2] = Cytotoxicity against human CEM-SS cells; format: cell-based
Outline: (§1)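 Mock-infected CEM-SS or MT-4 cells run alongside the antiviral cultures; CC50 is the concentration causing death of 50% of the cells.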

[3] = target: 3',5'-cyclic-AMP phosphodiesterase 4B (Homo sapiens) (UniProt Q07343); assay: Inhibition of PDE4B2 expressed in COS7 cells assessed as cAMP hydrolysis at 100 uM; format: cell-based; details: COS-7
[4] = system: Human immunodeficiency virus 2; assay: Antiviral activity against HIV2 ROD in MT4 cells assessed as inhibition of virus-induced cytopathic effect by MTT assay; format: functional, organism-based
Outline: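 MT-4 cells infected with HIV-2 ROD; protection from cytopathic effect read by MTT assay; EC50 is the concentration blocking 50% of virus-induced cell killing.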

[5] = target: Human immunodeficiency virus type 1 reverse transcriptase (Human immunodeficiency virus 1, UniProt Q72547); assay: Inhibition of HIV1 reverse transcriptase
Outline: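 Recombinant HIV-1 RT, p66/51 heterodimer; polymerase activity measured with poly(rC).oligo(dG) as template primer.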

[6] = Cytotoxicity against human MT4 cells; format: cell-based; outline: as §1
[7] = system: Human immunodeficiency virus 1; assay: Antiviral activity against HIV1 3B in MT4 cells assessed as inhibition of virus-induced cytopathic effect by MTT assay; format: functional, organism-based; details: Human immunodeficiency virus 1, 3B
Outline: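 Cytoprotection in MT-4 cells infected with HIV-1 IIIB, read by MTT assay; EC50 taken as the concentration giving 50% inhibition of viral cytopathic effect.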

3',5'-cyclic-AMP phosphodiesterase 4B (Homo sapiens), sequence (Q07343 whole entry): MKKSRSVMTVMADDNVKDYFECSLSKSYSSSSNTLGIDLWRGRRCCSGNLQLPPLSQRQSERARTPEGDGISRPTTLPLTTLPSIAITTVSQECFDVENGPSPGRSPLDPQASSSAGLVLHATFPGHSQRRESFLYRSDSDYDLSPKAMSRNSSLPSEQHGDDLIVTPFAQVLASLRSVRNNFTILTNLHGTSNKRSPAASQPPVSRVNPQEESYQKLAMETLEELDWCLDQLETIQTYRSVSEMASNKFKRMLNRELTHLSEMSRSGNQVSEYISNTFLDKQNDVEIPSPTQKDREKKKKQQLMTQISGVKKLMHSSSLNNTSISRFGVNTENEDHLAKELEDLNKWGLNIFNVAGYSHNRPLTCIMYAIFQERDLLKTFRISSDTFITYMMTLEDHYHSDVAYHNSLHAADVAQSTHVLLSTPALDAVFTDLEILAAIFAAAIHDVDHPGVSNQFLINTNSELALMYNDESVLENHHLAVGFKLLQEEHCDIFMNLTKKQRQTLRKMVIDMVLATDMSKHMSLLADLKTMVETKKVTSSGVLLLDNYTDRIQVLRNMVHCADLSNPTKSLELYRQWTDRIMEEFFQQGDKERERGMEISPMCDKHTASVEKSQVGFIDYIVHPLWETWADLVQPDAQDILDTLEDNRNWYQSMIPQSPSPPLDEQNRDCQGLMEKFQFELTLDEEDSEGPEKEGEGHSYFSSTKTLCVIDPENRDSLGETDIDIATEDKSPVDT

Structure (SMILES)	EC50 [1] [µM]	CC50 [2] [µM]	Activity [3]	Activity [4]	inhibition [3] [%]	IC50 [5] [µM]	CC50 [6] [µM]	EC50 ([4]; Human immunodeficiency virus 2, ROD) [µM]	EC50 [7] [µM]
CCCCCC=C(c1cc(Cl)c(OC)c(C(=O)OC)c1)c1cc(Cl)c(OC)c(C(=O)OC)c1	16	> 29	inactive						
COC(=O)CCCC=C(c1cc(Br)c(OC)c(C(=O)OC)c1)c1cc(Br)c(OC)c(C(=O)OC)c1	0.001			inactive	40				
COC(=O)c1cc(C(=CCCCSC)c2cc(Cl)c(OC)c(C(=O)OC)c2)cc(Cl)c1OC	5.3	> 20			20	> 100			
COc1ccc(C2CNC(=O)C2)cc1OC1CCCC1 (stereo not drawn)					100				
COC(=O)c1cc(C(=CCCCc2ccccc2)c2cc(Br)c(OC)c(C(=O)OC)c2)cc(Br)c1OC		> 200	inactive			> 100	> 198	21	
COC(=O)CCCC=C(c1cc(C)c2oc(=O)n(C)c2c1)c1cc(C)c2oc(=O)n(C)c2c1	0.62	31		inactive	71	0.5	33		0.22
COC(=O)CCC/C=C(\c1cc(C)c(OC)c(C(=O)OC)c1)c1cc(C)c2oc(=O)n(C)c2c1	0.03			inactive	72				0.09
Cc1ccnc2c1NC(=O)c1cccnc1N2C1CC1				inactive					
